From ChEMBL document CHEMBL1154802, “Antiestrogenic constituents of the Thai medicinal plants Capparis flavicans and Vitex glabrata” (2009)
Activity calls are given as the source filed them. The rule behind the calls is not given here.

Legend:
T47D [1] = test: Antiestrogenic activity in human T47D cells assessed as drug level causing inhibition of 100 pM E2-enhanced cell proliferation to level equivalent to 10 pM E2 after 96 hrs by alamar blue assay; type: functional
Outline: (§1)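 Cells seeded at 1 × 10^4 per well in phenol red-free RPMI with 5% DCC-treated FBS. E2 was added from a 20 nM solution to give 100 pM and preincubated 1 h at 37 °C, 5% CO2. Compounds were then added at 0.1, 1, 10 and 100 µM for 96 h, with serially diluted tamoxifen as positive control. Antagonism was judged from cell populations. iEqE values were obtained by linear regression over four concentrations.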

MCF7 [2] = test: Antiestrogenic activity in human MCF7 cells assessed as inhibition of E2-enhanced cell proliferation at 0.1 to 100 uM after 96 hrs by alamar blue assay; type: functional; outline: as §1
T47D [3] = test: Antiestrogenic activity in human T47D cells assessed as inhibition of E2-enhanced cell proliferation at 0.1 to 100 uM after 96 hrs by alamar blue assay; type: functional; outline: as §1
T47D [4] = test: Antiestrogenic activity in human T47D cells assessed as drug level causing inhibition of 100 pM E2-enhanced cell proliferation to level equivalent to 50 pM E2 after 96 hrs by alamar blue assay; type: functional; outline: as §1
T47D [5] = test: Stimulation of human T47D cell proliferation up to 100 uM after 96 hrs by alamar blue assay relative to estradiol; type: functional, cell-based
Outline: (§2)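 Compounds were given alone at 0.1, 1, 10 and 100 µM, and stimulation of proliferation was compared with estradiol at 1–100 pM. Cell proliferation assay as in an earlier report.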

T47D [6] = test: Antiestrogenic activity in human T47D cells assessed as drug level causing inhibition of 100 pM E2-enhanced cell proliferation to level equivalent to 1 pM E2 after 96 hrs by alamar blue assay; type: functional; outline: as §1
MCF7 [7] = test: Antiestrogenic activity in human MCF7 cells assessed as drug level causing inhibition of 100 pM E2-enhanced cell proliferation to level equivalent to 50 pM E2 after 96 hrs by alamar blue assay; type: functional; outline: as §1
MCF7 [8] = test: Antiestrogenic activity in human MCF7 cells assessed as drug level causing inhibition of 100 pM E2-enhanced cell proliferation to level equivalent to 10 pM E2 after 96 hrs by alamar blue assay; type: functional; outline: as §1
MCF7 [9] = test: Stimulation of human MCF7 cell proliferation up to 100 uM after 96 hrs by alamar blue assay relative to estradiol; type: functional, cell-based; outline: as §2
MCF7 [10] = test: Antiestrogenic activity in human MCF7 cells assessed as drug level causing inhibition of 100 pM E2-enhanced cell proliferation to level equivalent to 1 pM E2 after 96 hrs by alamar blue assay; type: functional; outline: as §1

With COc1cc(/C=C/C(=O)O[C@H]2C[C@@H]3C(C(=O)O)=CO[C@@H](O[C@@H]4O[C@H](CO)[C@@H](O)[C@H](O)[C@H]4O)[C@@H]3[C@@H]2C)ccc1O [KHAINAOSIDE B] the Activity (T47D [1]) was less than 0.1 µM, the “inhibition (INH)” value (MCF7 [2]) was greater than 90% and the “inhibition (INH)” value (T47D [3]) was greater than 90%. For the same compound, the Activity (T47D [4]) was less than 0.1 µM, the Activity (T47D [5]) was “inactive” and the Activity (T47D [6]) was greater than 100 µM. The Activity (MCF7 [7]) was less than 0.1 µM, the Activity (MCF7 [8]) was less than 0.1 µM and the Activity (MCF7 [9]) was “inactive”. The Activity (MCF7 [10]) was greater than 100 µM.
